Experimental data from different studies.
Target: Inhibitor of nuclear factor kappa-B kinase subunit beta (IKBKB, Homo sapiens, UniProt O14920)

Structure (SMILES) | test | conditions | measurement | result
O=C1NC(=O)c2cc(Nc3ccc(F)cc3)c(Nc3ccc(F)cc3)cc21 | cell-free assay | 0.5 µM | remaining signal | 95.6%
c1ccc(CNc2nc(N3CCOc4ccccc43)nc3c2CCCC3)cc1 | target engagement in cells, inhibitor, chemoproteomics | 20 mM | inhibition | -6.4%
N#CCCc1ccc2c(c1)-c1[nH]c3ccc([N+](=O)[O-])cc3c1CC(=O)N2 | cell-free assay | 0.5 µM | remaining signal | 96.3%
CC/C(=N\NC(=O)NCc1cccc(O)c1)c1ccc(O)c(C)c1O | enzyme activity, inhibitor | 0.1 µM | inhibition | -0.9%
Nc1nc(NC2CCCCC2)sc1C(=O)c1ccccc1 | enzyme activity, inhibitor | 10 µM | remaining activity | 70%
CCCCNc1ncc2c(-c3ccc(F)cc3)nn(C[C@H]3CC[C@H](N)CC3)c2n1 | target engagement in cells, inhibitor, chemoproteomics | 20 mM | inhibition | -14.9%
CCC1(CC)NC(=O)c2c(c3ccc(Cl)c(Cl)c3n2C)C1C#N (stereo not shown) | thermal stability, DSF | 10 µM | ΔTm | 0.1 °C
O=C(Nc1cccnn1)N1CCC(=Cc2cccc(Oc3ccc(C(F)(F)F)cn3)c2)CC1 | cell-free assay, competition with immobilised ligand | 1 µM | remaining binding | 83%
FC(F)c1nc2ccccc2n1-c1nc(N2CCOCC2)nc(N2CCOCC2)n1 | enzyme activity, inhibitor | 10 µM | remaining activity | 94%
NS(=O)(=O)c1cc(NC(=O)Cc2ccccc2)ccc1Oc1cccc(Cl)c1 | cell-free assay, competition with immobilised ligand | 1 µM | remaining binding | 91%
O=C1c2ccccc2-c2n[nH]c3cccc1c23 | enzyme activity, inhibitor | 0.5 µM | activity vs control | 75.8%
O=C(NCCCC1CCCCC1)c1ccc(CNC(=O)c2cnn(-c3ccccc3)c2C(F)(F)F)cc1 | cell-free assay, competition with immobilised ligand | 0.1 µM | remaining binding | 100%
Cc1ccc(C(=O)NCc2ccsc2)cc1C#Cc1cn(C(C)C)c2ncnc(N)c12 | enzyme activity, inhibitor | 1 µM | activity vs control | 108%
CCN(CC)CCNC(=O)c1c(C)[nH]c(/C=C2\C(=O)Nc3ccc(F)cc32)c1C | enzyme activity, inhibitor | 10 µM | inhibition | 9%
CN1CCC2(CC1)NC(=O)c1c(c3ccc(Cl)c(Cl)c3n1C)C2C#N (racemic) | thermal stability, DSF | 10 µM | ΔTm | -0.2 °C
O=C(O)[C@H]1[C@H](Cn2nnc3ccccc3c2=O)CC[C@@H]1C(=O)c1ccc(OCCC2CCOCC2)cc1 | cell-free assay, competition with immobilised ligand | 1 µM | remaining binding | 100%
CC(C)(C)c1nc2c(s1)c1nc(N)ncc1c1ccc(NS(=O)(=O)c3c(F)cccc3F)c(F)c12 | enzyme activity, inhibitor, radiometric | 1 µM | remaining activity | 79%
O=c1cc(-c2cccc3c2Sc2ccccc2S3)oc(N2CCOCC2)c1 | enzyme activity, inhibitor | 0.5 µM | remaining activity | 101%
Cn1c2c(c3ccc(Cl)c(Cl)c31)C(C#N)C1(CCCC1)NC2=O (stereo not shown) | thermal stability, DSF | 10 µM | ΔTm | -0.7 °C
COc1cc(/C=C/C(=O)CC(=O)/C=C/c2ccc(O)c(OC)c2)ccc1O | enzyme activity, inhibitor | 1 µM | activity vs control | 69%

Structure (SMILES) | test | conditions | measurement | result
CCN(CC)c1ccc(C2=NNC(=O)CC2C)cc1[N+](=O)[O-] (stereo not shown) | enzyme activity, inhibitor | 10 µM | remaining activity | 97%
CCN1CCC2(CC1)NC(=O)c1c(c3ccc(Cl)c(Cl)c3n1C)C2C#N (racemic) | thermal stability, DSF | 10 µM | ΔTm | 0 °C
CC(C)(C)C(=O)c1sc(NC2CCCCC2)nc1N | enzyme activity, inhibitor | 10 µM | remaining activity | 99%
CC1=C(C#N)[C@@H](c2ccc3[nH]nc(C)c3c2)C(C#N)=C(c2ccc(Cl)cc2)N1 | cell-free assay, competition with immobilised ligand | 1 µM | remaining binding | 100%
CNC(=O)c1cc(Oc2ccc(NC(=O)Nc3ccc(Cl)c(C(F)(F)F)c3)cc2)ccn1 | enzyme activity, inhibitor | 10 µM | inhibition | -26%
C=CC(=O)Nc1cc(Nc2nccc(Nc3cc(Cl)c(F)cc3C(C)(C)O)n2)c(OC)cc1N1CC[C@@H](N(C)C)C1 | enzyme activity, inhibitor | 1 µM | inhibition | -5%
CCN(CC)CCNC(=O)c1c(C)[nH]c(/C=C2\C(=O)Nc3ccc(Cl)cc32)c1C | enzyme activity, inhibitor | 0.5 µM | remaining activity | 101%
O=C(CSc1nc2nccnc2c(=O)n1CCc1ccccc1)Nc1nccs1 | enzyme activity, inhibitor | 10 µM | inhibition | 12%
O=C(Nc1cnn(-c2csc(C(=O)NC3COC3)c2)c1)Nc1ccccc1Cl | enzyme activity, inhibitor | 5 µM | remaining activity | 95.6%
COc1cc2ncnc(Nc3ccc(Oc4ccccc4)cc3C)c2cc1OC | enzyme activity, inhibitor | 1 µM | inhibition | 1%
CN(C)C1CCN(CC#Cc2nn(C3CCCC3)c3nc(NCc4ccccc4)ncc23)C1 (stereo not shown) | enzyme activity, inhibitor, FRET | 1 µM | inhibition | 1%
FC(F)(F)Oc1cccc(-c2cnc3ccc(-c4ccncc4)nn23)c1 | enzyme activity, inhibitor, radiometric | 5 µM | activity vs control | 84%
CN(c1ccnc(CNc2nc(Nc3ccc4c(c3)CC(=O)N4)ncc2C(F)(F)F)n1)S(C)(=O)=O | cell-free assay, competition with immobilised ligand | 1 µM | remaining binding | 78%
Cn1c2c(c3ccc(Cl)c(Cl)c31)C(C#N)C1(CCNCC1)NC2=O (racemic) | thermal stability, DSF | 10 µM | ΔTm | 0.6 °C
Cc1ccc(Nc2nccc(N(C)c3ccc4c(C)n(C)nc4c3)n2)cc1S(N)(=O)=O | enzyme activity, inhibitor | 10 µM | inhibition | 17%
CCC(=O)N[C@@H]1CC[C@H](C(=O)N(C)c2ccc(-c3nc4ccccc4o3)cc2)C1 | cell-free assay, competition with immobilised ligand | 1 µM | remaining binding | 100%
Cc1cnc(NC2CCOCC2)nc1-n1cnc(C(=O)NC(CN)c2cc(F)cc(Cl)c2)c1 (stereo not shown) | enzyme activity, inhibitor, radiometric | 1 µM | remaining activity | 100%
Cc1ccc(NC(=O)c2ccc(C)c(C(F)(F)F)c2)cc1C#Cc1nn(C2CCC(O)CC2)c2ncnc(N)c12 (stereo not shown) | cell-free assay | 10 µM | remaining signal | 33%
COc1cc(Nc2cnc(C#N)c(O[C@H](C)CN(C)C)n2)ncc1-c1cnn(C)c1 | enzyme activity, inhibitor, radiometric | 10 µM | remaining activity | 86%
CCS(=O)(=O)c1cc2cc(C[C@](O)(CC(C)(C)c3ccc(F)cc3C(N)=O)C(F)(F)F)[nH]c2cn1 | cell-free assay, competition with immobilised ligand | 1 µM | remaining binding | 91%
